pPAFAH FP inh: pPAFAH enzyme inhibitors, primary screen, biochemical, fluorescence polarization, human | inhibition, % at 3.39 µM | 1.5% of 330,000 active | Platelet-activating factor acetylhydrolase (Homo sapiens), Q13093 | recombinant pPAFAH, FP-rhodamine probe fluorescence polarization | AID 463082, 2010;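 active means inhibition above the mean inhibition across the screen plus 3 SD, cut at about 25% in these data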;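 further: inhibitors block binding of the rhodamine activity-based probe so polarization drops; 0% = enzyme with DMSO and 100% = wells lacking pPAFAH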
HTRA1 inhibitor: HTRA1 serine protease inhibitors, primary screen, biochemical, fluorescence polarization, HTS; inhibition, % at 5.96 µM; recombinant HTRA1, FP-rhodamine activity-based probe; 0.5% of 340,000 active; in the data active means inhibition above about 36%;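 further: 0% = enzyme with DMSO and 100% = wells lacking enzyme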
ABHD4 inh: ABHD4 inhibitors, primary screen, biochemical, fluorescence polarization, mouse | AID 720543, 2013 | inhibition, % at 8.92 µM | 0.54% of 370,000 active | purified mABHD4, FP-Rh probe fluorescence polarization | (Lyso)-N-acylphosphatidylethanolamine lipase (Mus musculus), Q8VD66;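 active means inhibition exceeding the mean over every tested compound plus 3 SD, cut at about 30% in these data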;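 further: 0% = plate median of compound wells and 100% = S159A mutant with DMSO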
Target sequence (Q8VD66 whole entry, looked up): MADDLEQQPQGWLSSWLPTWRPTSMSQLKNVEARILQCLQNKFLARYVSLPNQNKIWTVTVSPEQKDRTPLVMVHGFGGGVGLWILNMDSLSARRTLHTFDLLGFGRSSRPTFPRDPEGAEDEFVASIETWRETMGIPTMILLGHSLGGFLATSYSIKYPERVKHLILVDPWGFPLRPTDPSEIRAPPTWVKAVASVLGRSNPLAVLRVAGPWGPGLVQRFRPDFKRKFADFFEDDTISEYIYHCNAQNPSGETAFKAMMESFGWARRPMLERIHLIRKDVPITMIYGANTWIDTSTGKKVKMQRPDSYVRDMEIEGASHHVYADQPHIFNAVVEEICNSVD
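System: mouse ABHD4 enzyme, wild type / Medium: HEPES pH 7.0, NaCl, Pluronic buffer / Reagent: FP-Rh activity-based fluorescent probe / Control set: S159A mutant high control, sample median low control / Detection: fluorescence polarization with parallel and perpendicular emission, 525/598 nm / Schedule: 45 min + 60 min at 25 °C / Compound dosing: 8.92 µM, single dose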
SIAE primary: human SIAE inhibitors, primary screen, biochemical, fluorescence polarization, FP-Rh probe, 1536-well HTS. AID 1053197, 2014. 0.69% of 370,000 active. Sialate O-acetylesterase (Homo sapiens), Q9HAT2. inhibition, % at 9.66 µM. SIAE FP-Rh probe binding;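 active means inhibition above a cutoff: mean of compounds within the control limits plus 3 SD of those, cut at about 17% in these data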;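 further: 0% = plate median of compound wells and 100% = probe without SIAE protein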
TCR CD3 inh: inhibitors of human TCR-CD3 interaction, primary screen, biochemical, fluorescence, TAMRA-labeled TCR probe; 0.37% of 360,000 active; inhibition, % at 9.4 µM; in the data active means inhibition above about 19%;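 further: recombinant mutant TCR 2C K166C tagged with TAMRA read by polarization; 0% = receptor in buffer alone and 100% = receptor with positive control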
pPAFAH confirm: pPAFAH (PLA2G7) enzyme inhibitors, confirmation, biochemical, fluorescence polarization, human | shares compounds with pPAFAH FP inh | recombinant pPAFAH, FP-Rh probe fluorescence polarization | inhibition, % at 3.39 µM | 72% of 2,300 active | AID 463230, 2010;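 active means mean inhibition of the triplicate above the hit cutoff set for the earlier primary screen, cut at about 25% in these data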;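 further: 0% = enzyme with DMSO and 100% = wells lacking pPAFAH enzyme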
* marks the source's active call; other numbers are inactive results. Sampled rows, rich in hits. Any-hit rate of the full collection: about 2.3%.

What do the screens show for `CO[C@H]1CN(C)C(=O)c2cc(NC(=O)C3CCCC3)ccc2OC[C@@H](C)NC[C@H]1C`?
ABHD4 inh: 2.2; SIAE primary: 3.5; TCR CD3 inh: -9.5

How did O=C1C(=O)N(Cc2ccc(-c3ccc(F)nc3)cc2)c2ccc(OC(F)(F)F)cc21 do in these assays?
ABHD4 inh: 11.1; SIAE primary: -1.3

How did COc1ccc(OC)c(C2C(C#N)=C(N)Oc3cc(N)ccc32)c1 (stereo not drawn) do in these assays?
pPAFAH FP inh: 35.8*; HTRA1 inhibitor: 8.2; ABHD4 inh: 25.9; SIAE primary: -0.9; TCR CD3 inh: 3.7; pPAFAH confirm: 0.8

What do the screens show for `CN(CC(=O)Nc1ccc(N2CCOCC2)cc1)CC(=O)Nc1ccc(N2CCOCC2)cc1`?
pPAFAH FP inh: 41.7*; HTRA1 inhibitor: 4.1; ABHD4 inh: -15.2; SIAE primary: -3.1; TCR CD3 inh: -3.0; pPAFAH confirm: 35.0*

Results for CC(=O)Oc1cc2cccc(OC(C)=O)c(=O)c2c(OC(C)=O)c1OC(C)=O ?
pPAFAH FP inh: 90.9*; HTRA1 inhibitor: 69.8*; pPAFAH confirm: 33.6*

How did COc1cc(/C=C2/S/C(=N/S(=O)(=O)c3ccccc3)NC2=O)c([N+](=O)[O-])cc1OC do in these assays?
pPAFAH FP inh: 15.8; HTRA1 inhibitor: 5.8; ABHD4 inh: 5.5; SIAE primary: -11.6; TCR CD3 inh: -0.9

How did O=C(N/N=C/c1cccc(F)c1)c1cc(-c2ccco2)nc2ccccc12 do in these assays?
pPAFAH FP inh: 39.3*; HTRA1 inhibitor: 1.2; ABHD4 inh: 2.9; SIAE primary: 4.4; TCR CD3 inh: 13.4; pPAFAH confirm: 21.1

Results for O=C1CC(=O)Nc2cc(S(=O)(=O)NCc3cccs3)ccc2N1 ?
pPAFAH FP inh: 65.2*; HTRA1 inhibitor: 0.8; ABHD4 inh: 1.4; SIAE primary: 0.1; TCR CD3 inh: -5.4; pPAFAH confirm: 1.7

Results for Cc1ccc(NC(=O)N/C=C/c2ccccc2)cc1 ?
pPAFAH FP inh: 39.4*; HTRA1 inhibitor: -21.2; ABHD4 inh: -8.4; SIAE primary: -0.5; TCR CD3 inh: 9.7; pPAFAH confirm: -0.4

What do the screens show for `c1cc(-c2ccsc2)n2ccnc2c1`?
ABHD4 inh: 4.5; SIAE primary: 1.3; TCR CD3 inh: -1.7

What do the screens show for `CCOc1ccc(C=NNc2ccc(S(=O)(=O)Nc3ccccc3C(=O)O)cc2[N+](=O)[O-])cc1`?
pPAFAH FP inh: 56.6*; HTRA1 inhibitor: 11.2; SIAE primary: 10.2; pPAFAH confirm: 85.8*

How did O=C(O)/C(CC(=O)c1ccc(Cl)cc1)=N/Nc1ccc([N+](=O)[O-])cc1[N+](=O)[O-] do in these assays?
pPAFAH FP inh: 35.2*; HTRA1 inhibitor: 11.2; ABHD4 inh: 10.7; SIAE primary: 1.0; TCR CD3 inh: 3.1; pPAFAH confirm: 71.5*

Results for C=C(C)Cn1c(-c2ccc(OC)cc2)nc2ccccc21 ?
pPAFAH FP inh: 78.3*; HTRA1 inhibitor: -5.8; ABHD4 inh: -3.3; SIAE primary: 5.8; TCR CD3 inh: 2.3; pPAFAH confirm: 12.0

How did O=C(Nc1cccc(C(F)(F)F)c1)OC1CCC12CCC(c1ccccc1)CC2 (stereo not drawn) do in these assays?
ABHD4 inh: -22.9; SIAE primary: -17.1

What do the screens show for `N#C/C=C1/NC(=O)c2ccccc2S1`?
pPAFAH FP inh: 56.6*; HTRA1 inhibitor: -4.5; ABHD4 inh: 9.2; SIAE primary: -1.5; TCR CD3 inh: -6.9; pPAFAH confirm: 5.3

Results for Cc1[nH]n(-c2nc(-c3ccccc3F)cc(=O)[nH]2)c(=O)c1CCO ?
pPAFAH FP inh: 40.5*; HTRA1 inhibitor: -2.8; ABHD4 inh: 3.9; SIAE primary: -2.9; TCR CD3 inh: -5.5; pPAFAH confirm: 6.2

How did Cc1cc(/C=C2\SC(=S)NC2=O)c(C)n1C do in these assays?
pPAFAH FP inh: 38.8*; HTRA1 inhibitor: 28.9; ABHD4 inh: 20.7; SIAE primary: -1.9; TCR CD3 inh: 6.0; pPAFAH confirm: 7.3

What do the screens show for `Cc1nc(S/C(=C/c2ccc(-c3cc(Cl)ccc3C)o2)C(=O)O)n[nH]1`?
pPAFAH FP inh: 46.8*; HTRA1 inhibitor: 21.1; ABHD4 inh: 9.9; SIAE primary: 5.7; TCR CD3 inh: 2.8; pPAFAH confirm: 56.4*

What do the screens show for `c1ccc(OC2CCN(c3ncnc4sccc34)CC2)cc1`?
ABHD4 inh: -13.4; SIAE primary: -4.2

How did COc1cc2[nH]c3c(N4CCN(c5ccccn5)CC4)ncnc3c2cc1OC do in these assays?
pPAFAH FP inh: 69.8*; HTRA1 inhibitor: -1.8; pPAFAH confirm: 57.6*

How did Cc1cc([N+](=O)[O-])ccc1Nc1nc2ccccc2n2cnnc12 do in these assays?
pPAFAH FP inh: 37.1*; HTRA1 inhibitor: 1.9; ABHD4 inh: 5.0; SIAE primary: -1.8; TCR CD3 inh: -5.0; pPAFAH confirm: 5.4

Results for CC(=O)NC(c1ccco1)c1ccc2cccnc2c1O (stereo not drawn) ?
pPAFAH FP inh: 4.0; HTRA1 inhibitor: 19.1

What do the screens show for `CCCn1c(=O)c2ccccc2n2c(SCC(N)=O)nnc12`?
pPAFAH FP inh: 3.8; HTRA1 inhibitor: 0.9; ABHD4 inh: -0.2; SIAE primary: -1.2; TCR CD3 inh: 0.6

What do the screens show for `CCCCC(=O)c1c(O)c2ccccc2oc1=O`?
pPAFAH FP inh: 11.3; HTRA1 inhibitor: -3.5; ABHD4 inh: 0.4; SIAE primary: -4.0; TCR CD3 inh: 0.3

Results for Cc1[nH]cnc1/C=N\NC(=O)c1cccc(S(=O)(=O)N(C)C)c1 ?
ABHD4 inh: 7.2; SIAE primary: 2.1

How did COc1ccccc1CNC(=O)COC(=O)c1cc(-c2ccco2)nc2ccccc12 do in these assays?
pPAFAH FP inh: 55.7*; HTRA1 inhibitor: 2.7; ABHD4 inh: 9.0; SIAE primary: 4.0; TCR CD3 inh: 10.2; pPAFAH confirm: 17.8

What do the screens show for `Brc1ccc(-c2nn3c(-c4ccccc4)nnc3s2)o1`?
ABHD4 inh: 0.3; SIAE primary: -1.3
